Our source for the ΔCt and Activity values is ChEMBL document CHEMBL3351861, “New synthetic sulfone derivatives inhibit growth, adhesion and the leucine arylamidase APE2 gene expression of Candida albicans in vitro” (2015).

Test [1] has as its system Candida albicans. Nature of the test: Reduction in APE2 gene expression in compound pre-treated Candida albicans CAI4 expressing delta-efg1 gene grown under YEPD medium at 16 ug/ml pre-treated for 2 hrs measured after 18 hrs by RT-PCR method. The test is classed as functional. The method, boiled down: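 YEPD-grown yeast (18 h, 30°C) washed and held at 10^4 cfu/ml in YEPD with 16 µg/ml sulfone for 2 h. Cells were then washed and regrown 18 h at 30°C in YEPD. Total RNA was reverse-transcribed and SYBR Green qPCR run (250 nM primers, 60 ng cDNA, 45 cycles). APE2 was normalized to ACT1 by 2^-ΔΔCt with strain 90028 as calibrator. Done in triplicate on three occasions.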

Test [2] concerns Candida albicans. The experiment in a line: Inhibition of cell adhesion of compound pre-treated Candida albicans CAI4 expressing delta-efg1 (EFG1) gene to human Caco2 cells assessed as cell adhesion level at 2 ug/ml pre-incubated for 18 hrs by colony counting method (reference value: 2.6 +/- 2.33%). Also on record: scale not given: the % may be the effect or the level left. The test is classed as functional, Caco-2.

For test [3], the system named is Candida albicans. The experiment in a line: Reduction in APE2 gene expression in compound pre-treated Candida albicans 90028 grown on human Caco2 cells monolayer at 16 ug/ml pre-treated for 2 hrs measured after 6 hrs by RT-PCR method. The test is classed as functional, Caco-2. The essentials:
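Blastoconidia are pre-incubated 2 h with 16 µg/ml sulfone in RPMI. They are then washed, resuspended in RPMI and placed on Caco-2 monolayers at 37°C, with RNA taken at 6 or 18 h. Real-time RT-PCR uses SYBR Green with 250 nM primers and 60 ng cDNA: 95°C 15 min, then 45 cycles of 94°C 15 s and 60°C 1 min, plus a melt curve. APE2 is normalized to ACT1 by 2^-ΔΔCt with 90028 as calibrator; three experiments.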

With `NNc1ccc(S(=O)(=O)C(Cl)(Br)Br)cc1[N+](=O)[O-]`, the ΔCt in test [1] was determined as 3.69; in test [3], 7.44. In test [2], the Activity is listed as 0.51%.
